From ChEMBL document CHEMBL4219191, “Discovery of new A- and B-type laxaphycins with synergistic anticancer activity” (Bioorg Med Chem, 2018)
Values belong to the molecule of their own block, whether it stands above or below them. Starred links: 1 amine or outer side, 2 acyl side, 3 side chain; linkers in the order of their positions; H or OH if unused. Non-standard residues stand in square brackets, D forms with d. Residues, ends and D or L forms follow the SMILES beside them. dβ3hAhp = CCCCC[C@H](CC(=O)[*:2])N[*:1]; d(aIle) = CC[C@H](C)[C@@H](N)C(=O)O; Hyp = O=C(O)[C@@H]1C[C@@H](O)CN1; X1 = C/C=C(/N[*:1])C(=O)[*:2]; hSer = N[C@@H](CCO)C(=O)O

Assays:
HCT-116 [1] = assay: Antiproliferative activity against human HCT116 cells after 48 hrs by MTT assay; format: functional, cell-based; settings: HCT-116, 48 h
Outline: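 HCT116 cells grown in DMEM with 10% FBS at 37 °C under 5% CO2. 10,000 cells per well were seeded and treated 24 h later with a concentration series in DMSO (0.5%). After 48 h more, MTT viability was read. Run in triplicate; IC50 by nonlinear regression.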

HCT-116 [2] = assay: Synergistic antiproliferative activity against human HCT116 cells assessed as combination index at 1 uM after 48 hrs in presence of 10 uM laxaphycin A by MTT assay; format: functional
HCT-116 [3] = assay: Synergistic antiproliferative activity against human HCT116 cells assessed as combination index at 0.32 uM after 48 hrs in presence of 3.2 uM laxaphycin A by MTT assay; format: functional
HCT-116 [4] = assay: Synergistic antiproliferative activity against human HCT116 cells assessed as combination index at 0.032 uM after 48 hrs in presence of 1 uM laxaphycin A by MTT assay; format: functional
HCT-116 [5] = assay: Synergistic antiproliferative activity against human HCT116 cells assessed as combination index at 1 uM after 48 hrs in presence of 32 uM laxaphycin A by MTT assay; format: functional
HCT-116 [6] = assay: Synergistic antiproliferative activity against human HCT116 cells assessed as combination index at 32 uM after 48 hrs in presence of 320 uM laxaphycin A by MTT assay; format: functional
HCT-116 [7] = assay: Synergistic antiproliferative activity against human HCT116 cells assessed as combination index at 0.1 uM after 48 hrs in presence of 1 uM laxaphycin A by MTT assay; format: functional
HCT-116 [8] = assay: Synergistic antiproliferative activity against human HCT116 cells assessed as combination index at 0.1 uM after 48 hrs in presence of 3.2 uM laxaphycin A by MTT assay; format: functional
HCT-116 [9] = assay: Synergistic antiproliferative activity against human HCT116 cells assessed as combination index at 10 uM after 48 hrs in presence of 100 uM laxaphycin A by MTT assay; format: functional
HCT-116 [10] = assay: Synergistic antiproliferative activity against human HCT116 cells assessed as combination index at 0.32 uM after 48 hrs in presence of 10 uM laxaphycin A by MTT assay; format: functional
HCT-116 [11] = assay: Synergistic antiproliferative activity against human HCT116 cells assessed as combination index at 3.2 uM after 48 hrs in presence of 32 uM laxaphycin A by MTT assay; format: functional
HCT-116 [12] = assay: Synergistic antiproliferative activity against human HCT116 cells assessed as combination index at 32 uM after 48 hrs in presence of 3.2 uM laxaphycin B4 by MTT assay; format: functional
HCT-116 [13] = assay: Synergistic antiproliferative activity against human HCT116 cells assessed as combination index at 320 uM after 48 hrs in presence of 32 uM laxaphycin B4 by MTT assay; format: functional
HCT-116 [14] = assay: Synergistic antiproliferative activity against human HCT116 cells assessed as combination index at 1 uM after 48 hrs in presence of 0.032 uM laxaphycin B4 by MTT assay; format: functional
HCT-116 [15] = assay: Synergistic antiproliferative activity against human HCT116 cells assessed as combination index at 1 uM after 48 hrs in presence of 0.1 uM laxaphycin B4 by MTT assay; format: functional
HCT-116 [16] = assay: Synergistic antiproliferative activity against human HCT116 cells assessed as combination index at 32 uM after 48 hrs in presence of 1 uM laxaphycin B4 by MTT assay; format: functional
HCT-116 [17] = assay: Synergistic antiproliferative activity against human HCT116 cells assessed as combination index at 10 uM after 48 hrs in presence of 0.32 uM laxaphycin B4 by MTT assay; format: functional
HCT-116 [18] = assay: Synergistic antiproliferative activity against human HCT116 cells assessed as combination index at 3.2 uM after 48 hrs in presence of 0.1 uM laxaphycin B4 by MTT assay; format: functional
HCT-116 [19] = assay: Synergistic antiproliferative activity against human HCT116 cells assessed as combination index at 3.2 uM after 48 hrs in presence of 0.32 uM laxaphycin B4 by MTT assay; format: functional
HCT-116 [20] = assay: Synergistic antiproliferative activity against human HCT116 cells assessed as combination index at 10 uM after 48 hrs in presence of 1 uM laxaphycin B4 by MTT assay; format: functional
HCT-116 [21] = assay: Synergistic antiproliferative activity against human HCT116 cells assessed as combination index at 100 uM after 48 hrs in presence of 10 uM laxaphycin B4 by MTT assay; format: functional

IC50 (HCT-116 [1]): 1.7 µM
Structure (SMILES): CCCCCCC[C@@H]1CC(=O)N[C@@H](C(C)C)C(=O)N[C@H]([C@@H](O)C(C)C)C(=O)N[C@@H](CCO)C(=O)N[C@H]([C@@H](O)C(C)C)C(=O)N[C@@H](CCC(N)=O)C(=O)N(C)[C@@H]([C@@H](C)CC)C(=O)N[C@H]([C@@H](O)C(N)=O)C(=O)N[C@@H]([C@@H](C)O)C(=O)N2C[C@H](O)C[C@H]2C(=O)N[C@H](CC(C)C)C(=O)N[C@@H]([C@@H](C)O)C(=O)N1
CI (HCT-116 [2]): 0.1157 | CI (HCT-116 [3]): 0.2909 | CI (HCT-116 [4]): 5.267 | CI (HCT-116 [5]): 0.029 | CI (HCT-116 [6]): 0.0002 | CI (HCT-116 [7]): 0.2457 | CI (HCT-116 [8]): 0.121 | CI (HCT-116 [9]): 0.0001 | CI (HCT-116 [10]): 0.063 | CI (HCT-116 [11]): 0.0005

IC50 (HCT-116 [1]): 23 µM
Structure (SMILES): C/C=C1/NC(=O)[C@H](CCO)NC(=O)C[C@@H](CCCCC)NC(=O)CNC(=O)[C@H](CC(C)C)NC(=O)[C@@H]([C@@H](C)CC)NC(=O)[C@H]([C@@H](C)CC)NC(=O)[C@@H](CC(C)C)NC(=O)[C@@H](Cc2ccccc2)NC(=O)[C@H](CCO)NC(=O)[C@@H]2C[C@@H](O)CN2C1=O [LAXAPHYCIN A] (cyclo(G[dβ3hAhp][hSer][X1][Hyp][hSer][dF][dL]I[d(aIle)]L))
CI (HCT-116 [12]): 0.0005 | CI (HCT-116 [13]): 0.0002 | CI (HCT-116 [14]): 5.267 | CI (HCT-116 [15]): 0.2457 | CI (HCT-116 [16]): 0.029 | CI (HCT-116 [17]): 0.063 | CI (HCT-116 [18]): 0.121 | CI (HCT-116 [19]): 0.2909 | CI (HCT-116 [20]): 0.1157 | CI (HCT-116 [21]): 0.0001

IC50 (HCT-116 [1]): 29 µM
Structure (SMILES): C/C=C1/NC(=O)[C@H](CCO)NC(=O)C[C@@H](CCCCC)NC(=O)CNC(=O)[C@H](CC(C)C)NC(=O)[C@@H]([C@@H](C)CC)NC(=O)[C@H](C(C)C)NC(=O)[C@@H](CC(C)C)NC(=O)[C@@H](Cc2ccccc2)NC(=O)[C@H](CCO)NC(=O)[C@@H]2C[C@@H](O)CN2C1=O (cyclo(G[dβ3hAhp][hSer][X1][Hyp][hSer][dF][dL]V[d(aIle)]L))
